From PMC6682041 (ACS Omega, 2019)

Experiments:
[1] = target: human recombinant GSK-3β (Homo sapiens, UniProt P49841); test: biochemical
[2] = target: Aβ25–35 (Homo sapiens, UniProt P05067); test: Self-induced Aβ25–35 aggregation inhibition assay; assay type: biochemical; settings: read-out: inhibition of self-induced Aβ25–35 aggregation
In short: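 Aβ25–35 was lyophilized from HFIP, taken to a 0.4 mM stock in 65% acetonitrile and diluted 2-fold in 69 mM phosphate pH 7.0. Test compound (0.2, 2, 20 µM) or reference inhibitor (10 µM) was added, then 24 h at 4 °C. ThT (25 µM, glycine–NaOH pH 8.5) was added, with 5 min before reading ex 446/em 490 nm. %inhibition = 100 − (Fi/Fc × 100); mean ± SD, n=3.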

[3] = target: T1, human recombinant β-secretase (BACE1) (Homo sapiens, UniProt P56817); test: BACE1 enzyme inhibition assay; assay type: biochemical
T1 sequence (P56817 46-501): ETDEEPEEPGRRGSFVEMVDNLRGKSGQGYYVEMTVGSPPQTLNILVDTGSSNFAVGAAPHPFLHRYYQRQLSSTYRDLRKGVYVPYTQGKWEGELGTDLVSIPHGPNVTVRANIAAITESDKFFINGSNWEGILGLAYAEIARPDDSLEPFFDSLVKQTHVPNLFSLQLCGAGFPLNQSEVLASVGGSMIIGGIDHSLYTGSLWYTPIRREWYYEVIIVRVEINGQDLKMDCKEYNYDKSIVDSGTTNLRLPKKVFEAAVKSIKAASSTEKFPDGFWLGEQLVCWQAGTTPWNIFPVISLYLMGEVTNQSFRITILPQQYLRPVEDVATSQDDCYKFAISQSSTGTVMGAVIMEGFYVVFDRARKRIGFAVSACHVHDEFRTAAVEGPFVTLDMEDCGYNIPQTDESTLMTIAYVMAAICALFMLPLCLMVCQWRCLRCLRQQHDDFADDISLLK

[4] = target: T2, electric eel AChE (Electrophorus electricus, UniProt O42275); test: Enzyme kinetics of AChE inhibition; assay type: biochemical; settings: for AChE inhibition type: determined by the Lineweaver–Burk plot
T2 sequence (O42275 24-633): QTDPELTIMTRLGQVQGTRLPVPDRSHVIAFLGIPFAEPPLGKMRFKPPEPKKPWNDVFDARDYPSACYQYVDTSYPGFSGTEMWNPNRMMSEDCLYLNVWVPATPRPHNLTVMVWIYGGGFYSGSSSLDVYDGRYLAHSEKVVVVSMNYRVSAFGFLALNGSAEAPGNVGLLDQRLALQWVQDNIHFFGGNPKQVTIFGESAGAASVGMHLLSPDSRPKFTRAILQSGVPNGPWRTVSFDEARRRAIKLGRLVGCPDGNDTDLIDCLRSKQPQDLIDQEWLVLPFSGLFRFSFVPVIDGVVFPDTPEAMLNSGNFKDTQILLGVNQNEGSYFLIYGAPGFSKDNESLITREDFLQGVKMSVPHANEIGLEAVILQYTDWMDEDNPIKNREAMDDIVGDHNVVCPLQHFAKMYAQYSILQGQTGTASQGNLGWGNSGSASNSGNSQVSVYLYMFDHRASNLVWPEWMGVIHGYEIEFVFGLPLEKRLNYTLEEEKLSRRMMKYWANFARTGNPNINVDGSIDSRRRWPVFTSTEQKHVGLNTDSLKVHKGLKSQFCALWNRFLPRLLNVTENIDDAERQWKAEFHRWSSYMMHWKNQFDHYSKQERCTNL
In short: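 Electric eel AChE (0.36 U/mL solution) was preincubated 15 min at RT with the test compound (0.5–10 µM, from 10% DMSO) in sodium phosphate buffer pH 8.0. DTNB and acetylthiocholine (0.1, 0.3, 0.6 […]) were then added, with 10 min at RT and A412 read. Run in triplicate. Inhibition type came from Lineweaver–Burk plots and Ki from Dixon plots.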

[5] = target: T3, horse serum BChE (Equus caballus, UniProt P81908); test: Enzyme kinetics of BChE inhibition; assay type: biochemical; settings: for BChE inhibition type: determined by the Lineweaver–Burk plot
T3 sequence (P81908 whole entry): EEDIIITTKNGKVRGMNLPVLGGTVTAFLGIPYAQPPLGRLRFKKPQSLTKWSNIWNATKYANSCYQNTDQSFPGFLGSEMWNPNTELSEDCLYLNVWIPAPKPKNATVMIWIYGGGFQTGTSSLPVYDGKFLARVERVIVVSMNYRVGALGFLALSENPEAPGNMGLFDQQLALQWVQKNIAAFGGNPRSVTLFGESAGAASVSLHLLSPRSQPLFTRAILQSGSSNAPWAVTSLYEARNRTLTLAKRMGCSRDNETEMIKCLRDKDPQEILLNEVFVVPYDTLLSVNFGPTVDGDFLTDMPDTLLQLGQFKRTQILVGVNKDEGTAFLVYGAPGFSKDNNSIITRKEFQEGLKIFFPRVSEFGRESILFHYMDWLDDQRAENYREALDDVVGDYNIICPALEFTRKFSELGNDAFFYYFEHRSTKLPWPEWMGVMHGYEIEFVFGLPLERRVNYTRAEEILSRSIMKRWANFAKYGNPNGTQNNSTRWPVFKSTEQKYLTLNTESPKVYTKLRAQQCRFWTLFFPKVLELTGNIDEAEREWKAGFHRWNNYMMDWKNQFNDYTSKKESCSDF
In short: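 Horse serum BChE (0.36 U/mL solution) was preincubated 15 min at RT with the test compound (1.25–10 µM, from 10% DMSO) in sodium phosphate buffer pH 8.0. Reaction started with DTNB plus butyrylthiocholine (0.1, 0.3, 0.6 […]), then 10 min at RT and A412 read. Run in triplicate. Lineweaver–Burk plots gave the inhibition mode; Dixon plots gave Ki.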

[6] = target: T2, electric eel AChE; test: Cholinesterase enzyme inhibition assay; assay type: biochemical
In short: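 Electric eel AChE, added as a 0.36 U/mL solution, was preincubated 15 min at room temperature in sodium phosphate buffer (pH 8.0) with test compound dissolved in 10% DMSO. DTNB and […] substrate were then added, with a further 10 min at room temperature. Absorbance was read at 412 nm, in triplicate. % inhibition = (1 − T/C) × 100; IC50 from the log dose–inhibition curve.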

[7] = target: T1, human recombinant β-secretase (BACE1); test: Enzyme kinetics of BACE1 inhibition; assay type: biochemical; settings: for BACE1 inhibition type: determined by the Lineweaver–Burk plot
In short: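 FRET kit using human recombinant β-secretase (1.0 U/mL solution) in assay buffer pH 4.5. The test compound (0.625–5 µM) was mixed with substrate at 250, 375 or 750 nM and incubated 60 min at RT in the dark. Fluorescence was read at ex 545/em 585 nm, and inhibition taken from the 0 to 60 min change versus control. Lineweaver–Burk plots gave the mechanism; Dixon plots gave Ki.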

[8] = target: T3, horse serum BChE; test: Cholinesterase enzyme inhibition assay; assay type: biochemical

human recombinant GSK-3β, sequence (P49841 whole entry): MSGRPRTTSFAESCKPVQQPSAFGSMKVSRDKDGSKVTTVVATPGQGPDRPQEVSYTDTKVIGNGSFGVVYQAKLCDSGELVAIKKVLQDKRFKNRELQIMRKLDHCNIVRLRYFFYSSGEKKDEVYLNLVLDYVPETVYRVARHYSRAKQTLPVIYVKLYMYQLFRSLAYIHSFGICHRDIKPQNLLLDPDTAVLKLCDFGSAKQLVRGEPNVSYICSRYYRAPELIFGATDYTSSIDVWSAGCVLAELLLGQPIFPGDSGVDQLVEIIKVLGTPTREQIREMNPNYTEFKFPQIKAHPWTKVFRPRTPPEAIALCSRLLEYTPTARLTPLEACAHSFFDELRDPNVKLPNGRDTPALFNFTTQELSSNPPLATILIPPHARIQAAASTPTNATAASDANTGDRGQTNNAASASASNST

O=c1cc(-c2ccc(O)c(O)c2)oc2cc(O)cc(O)c12 [luteolin, reference compound]
IC50 [1]: 5.42 ± 0.19 µM

OCc1c(Br)c(O)c(O)c(Br)c1Br [Compound 1, 2,3,6-tribromo-4,5-dihydroxybenzyl alcohol]
IC50 [1]: 229 ± 12.1 µM | inhibition at 20 µM [2]: 66.8% | IC50 [3]: 5.16 ± 0.6 µM | Ki [4]: 0.58 µM | AChE inhibition type [4]: mixed | Ki [5]: 1.15 µM | BChE inhibition type [5]: competitive | IC50 [6]: 7.31 ± 0.25 µM | Ki [7]: 3.1 µM | BACE1 inhibition type [7]: noncompetitive | IC50 [8]: 8.95 ± 2.18 µM

COc1ccc2cc3[n+](cc2c1OC)CCc1cc2c(cc1-3)OCO2 [berberine, reference compound]
IC50 [6]: 1.17 ± 0.09 µM

COc1cc(/C=C/C(=O)CC(=O)/C=C/c2ccc(O)c(OC)c2)ccc1O [curcumin, reference compound]
inhibition at 10 µM [2]: 52.4%

Oc1c(O)c(Br)c(COCc2c(Br)c(O)c(O)c(Br)c2Br)c(Br)c1Br [Compound 3, bis-(2,3,6-tribromo-4,5-dihydroxybenzyl) ether]
IC50 [1]: 56.5 ± 2.48 µM | inhibition at 20 µM [2]: 58.5% | IC50 [3]: 2.32 ± 0.1 µM | Ki [4]: 0.64 µM | AChE inhibition type [4]: mixed | Ki [5]: 0.37 µM | BChE inhibition type [5]: competitive | IC50 [6]: 2.66 ± 0.24 µM | Ki [7]: 1.24 µM | BACE1 inhibition type [7]: competitive | IC50 [8]: 4.03 ± 0.15 µM

COCc1c(Br)c(O)c(O)c(Br)c1Br [Compound 2, 2,3,6-tribromo-4,5-dihydroxybenzyl methyl ether]
IC50 [1]: 140 ± 15.1 µM | inhibition at 20 µM [2]: 56.7% | IC50 [3]: 4.79 ± 0.82 µM | Ki [4]: 0.71 µM | AChE inhibition type [4]: mixed | Ki [5]: 0.51 µM | BChE inhibition type [5]: competitive | IC50 [6]: 9.61 ± 0.35 µM | Ki [7]: 0.7 µM | BACE1 inhibition type [7]: noncompetitive | IC50 [8]: 14.4 ± 0.27 µM
